Hck-Nef inh: inhibitors of Nef-activated human Hck kinase, primary screen, biochemical, Z-Lyte FRET, 384-well, Hck-YEEI; Tyrosine-protein kinase HCK (Homo sapiens), P08631; Recombinant Hck-YEEI plus Nef, Z-Lyte FRET kinase assay; inhibition, % at 20 µM; hit rate 0.68% among 220,000;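 active = Hck-Nef kinase inhibition above about 50%, limit read from the data; inactive = inhibition below that limit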;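 note: 0% = DMSO with Hck plus Nef and 100% = Hck alone without Nef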
Mdm2 ligase inh: MDM2-luciferase reporter signal enhancers, primary screen, MDM2 E3 ligase inhibitor project, cell-based, luminescence, 1536-well | E3 ubiquitin-protein ligase Mdm2 (Homo sapiens), Q00987 | cell-based MDM2 ubiquitination luciferase reporter, 2 h; 0 = plate control, 100 = twice control, blank-subtracted | signal enhancement, % at 5 µM | hit rate 0.11% among 210,000;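 active = signal enhancement of 30% or more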;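 note: luminescence tracks abundance of the self-degrading MDM2-luciferase fusion protein; higher signal means inhibition of MDM2 E3 ligase activity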
Target sequence (Q00987 whole entry, looked up, the tested form may be a part): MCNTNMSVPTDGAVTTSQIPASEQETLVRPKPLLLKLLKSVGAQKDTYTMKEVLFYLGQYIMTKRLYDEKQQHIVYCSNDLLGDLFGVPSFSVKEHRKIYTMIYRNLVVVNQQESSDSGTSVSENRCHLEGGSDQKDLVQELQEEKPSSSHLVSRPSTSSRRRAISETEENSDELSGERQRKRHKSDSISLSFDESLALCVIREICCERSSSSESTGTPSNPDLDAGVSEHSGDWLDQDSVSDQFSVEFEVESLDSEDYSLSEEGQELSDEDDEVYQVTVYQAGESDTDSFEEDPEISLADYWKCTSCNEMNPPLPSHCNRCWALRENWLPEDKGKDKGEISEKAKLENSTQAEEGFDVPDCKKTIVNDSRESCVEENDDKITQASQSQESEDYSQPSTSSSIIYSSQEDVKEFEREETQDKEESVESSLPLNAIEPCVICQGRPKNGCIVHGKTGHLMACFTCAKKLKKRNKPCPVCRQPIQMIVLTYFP
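Material: stable MDM2–luciferase fusion reporter cells / Quantity: 2000 cells/well / Dosing: single 5 µM compound dose, 0.2% final DMSO / Buffer or medium: DMEM / Schedule: 4 h cell settling then 2 h compound exposure, 37 °C / Detection: luminescence with SteadyLite reagent, 15 min at room temperature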
TNF death inh: inhibitors of TNF-alpha triggered necroptosis, primary screen, cell-based, Jurkat FADD-/-, single concentration | Jurkat FADD-/- TNF necroptosis rescue, ATP luminescence, 24 h; 0 = TNF only, 100 = no-TNF cells | activation (protection from cell death), % at 10 µM | hit rate 0.068% among 220,000;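 active = activation, meaning protection from cell death, of at least 50% relative to plate controls; inactive = activation below 50%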;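 note: necroptosis triggered by 40 ng/mL TNF-alpha added together with compound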
zVAD death inh: inhibitors of zVAD-triggered necroptosis, primary screen, L929 cells | L929 zVAD necroptosis rescue, ATP luminescence, 24 h; with zVAD 60 µM | viability rescue, % at 10 µM | hit rate 0.38% among 220,000;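 active = activation, scaled between plate controls, above about 75%, limit read from the data; inactive = activation under that limit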;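 note: 0% = zVAD with DMSO and 100% = DMSO alone without zVAD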
Autophagy HCS: autophagy modulators in MEF cells, primary screen, imaging, high-content, MEF GFP-LC3. MEF GFP-LC3 puncta imaging; test concentration mostly 10 µM. calls only at 10 µM (by protocol). hit rate 0.98% among 190,000. AID 463193, 2010;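 active = percentage of spot-positive cells more than 3 SD above its plate mean, without a fluorescence outlier flag or 80% toxicity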;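 note: spot-positive cell cutoff set from DMSO-treated cells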
Dynein cargo inh: inhibitors of GR-EGFP nuclear translocation, primary screen, dynein cargo transport inhibitor project, imaging, high-content, 3617.4 mouse cells. z-score, hits read low. test concentration mostly 20 µM; stimulated with dexamethasone, 1 µM; stronger effect = lower value. hit rate 0.47% among 220,000;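 active = plate z-score of nuclear minus cytoplasmic receptor signal below a set negative limit, without overly bright fluorescence or cell loss, cut at about -3.5 in these data, passing the limit was not always enough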;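 note: z-score of nuclear minus cytoplasmic ring GR-EGFP intensity difference per well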
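Schedule: 48 h induction, then 1 h compound, then 30 min agonist, 37 °C. Buffer or medium: tetracycline-free induction medium containing charcoal-stripped FBS. Reagent: 1.0 µM final dexamethasone stimulus. Evaluation: nuclear versus cytoplasmic GR-EGFP signal, averaged per well. Signal: high-content fluorescence imaging after fixation.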
Active calls of the source: *. Most compounds without a hit are left out; they make up all but 2.4% or so of the library.

Screening COc1ccc(-c2nc3c(-c4ccccc4)cnn3cc2C)cc1F returned Hck-Nef inh 1.9, Mdm2 ligase inh -20.8, TNF death inh 51.1*, zVAD death inh 1.1, Autophagy HCS inactive and Dynein cargo inh -0.604.
`O=C(c1ccc(-c2ccccc2)cc1)C1CCCN(C(=O)c2ccncc2)C1` (configuration not stated) gave Hck-Nef inh 24.7, Mdm2 ligase inh 6.6, TNF death inh 0.1, zVAD death inh -2.3, Autophagy HCS active and Dynein cargo inh 0.549.
`Nc1ccc(C(=O)OCC(=O)NC2CC2)cc1[N+](=O)[O-]` gave Hck-Nef inh 20.8, Mdm2 ligase inh -8.3, TNF death inh 0.1, zVAD death inh 6.9, Autophagy HCS inactive and Dynein cargo inh -1.3.
COc1ccc(N2C(=O)C(Cl)=C(Oc3cccc(OC)c3)C2=O)cc1 was read as Hck-Nef inh 31.0, Mdm2 ligase inh 4.7, TNF death inh -13.0, zVAD death inh 1.1, Autophagy HCS inactive and Dynein cargo inh -0.129.
Screening Cn1c(=O)[nH]c(=O)c2c1nc(N1CCOCC1)n2CCCSc1ncccn1 returned Hck-Nef inh 0.5, Mdm2 ligase inh -11.8, TNF death inh -11.5, zVAD death inh 0.7, Autophagy HCS inactive and Dynein cargo inh -0.163.
COCCCn1c(=S)[nH]c2sc3c(c2c1=O)CCCS3 was read as Hck-Nef inh 4.0, Mdm2 ligase inh -28.7, TNF death inh -1.4, zVAD death inh -0.7, Autophagy HCS inactive and Dynein cargo inh 0.679.
CCOc1ccc(CN2CCN(CC(O)Cn3c4ccccc4c4ccccc43)CC2)cc1 (configuration not stated) was read as Hck-Nef inh 2.3, Mdm2 ligase inh 1.6, TNF death inh 0.3, Autophagy HCS active and Dynein cargo inh -0.206.
`Cc1ccnc(NC(=O)C(C)n2cc([N+](=O)[O-])cn2)c1` (configuration not stated) gave Hck-Nef inh 22.6, Mdm2 ligase inh -3.5, TNF death inh 7.9, zVAD death inh 23.7, Autophagy HCS inactive and Dynein cargo inh 1.33.
For CCOc1ccc(N(CC(=O)NC(C)CC)S(=O)(=O)c2c(C)noc2C)cc1 (configuration not stated) the results were Hck-Nef inh -1.3, Mdm2 ligase inh -17.1, TNF death inh 0.9, zVAD death inh -0.4, Autophagy HCS inactive and Dynein cargo inh 2.89.
For CCCCN1C(=O)C(=O)N(CC(=O)Nc2cc(OCC)c(N3CCOCC3)cc2OCC)C1=O the results were Hck-Nef inh 39.6, Mdm2 ligase inh -5.4, TNF death inh 0.2, zVAD death inh 1.1, Autophagy HCS inactive and Dynein cargo inh 1.17.
`Cc1ccc(C(=O)OCC(=O)NCc2cccs2)c(C)c1` gave Hck-Nef inh -16.0, Mdm2 ligase inh 0.4, TNF death inh 0.0, zVAD death inh 1.1, Autophagy HCS active and Dynein cargo inh -0.652.
`CCCCn1c(CN2CCN(c3cccc(Cl)c3)CC2)nc2c1c(=O)[nH]c(=O)n2C` gave Hck-Nef inh 13.8, Mdm2 ligase inh 2.8, TNF death inh -9.1, zVAD death inh 0.3, Autophagy HCS active and Dynein cargo inh -0.468.
For CC1S/C(=N/N=C/c2ccco2)N(Cc2ccccc2)C1=O (configuration not stated) the results were Hck-Nef inh 11.3, Mdm2 ligase inh 4.9, TNF death inh 0.4, zVAD death inh 0.8 and Dynein cargo inh 0.936.
Screening CCOc1c(Cl)cc(CNCC(O)c2ccccc2)cc1OC (configuration not stated) returned Hck-Nef inh 13.6, Mdm2 ligase inh -4.4, TNF death inh 3.1, zVAD death inh 0.0, Autophagy HCS active and Dynein cargo inh 0.364.
Screening Cc1cc(C(=O)CSc2nnc(Nc3ccccc3)s2)c(C)n1CC1CCCO1 (configuration not stated) returned Hck-Nef inh -3.1, Mdm2 ligase inh 30.8*, TNF death inh -3.5, zVAD death inh 0.1, Autophagy HCS inactive and Dynein cargo inh -0.112.
